# STEP inh – blocks human striatal-enriched tyrosine phosphatase | P54829 | recombinant STEP, OMFP fluorogenic substrate, fluorescence | inhibition, % at 20 µM | 360,000 compounds, 0.25% hits | AID 588621;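 active = inhibition at 20 µM, scaled per plate between control wells, above about 37%, limit read from the data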;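 note: 0% = DMSO with enzyme and substrate and 100% = substrate only without enzyme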
# Target sequence (P54829 whole entry, looked up): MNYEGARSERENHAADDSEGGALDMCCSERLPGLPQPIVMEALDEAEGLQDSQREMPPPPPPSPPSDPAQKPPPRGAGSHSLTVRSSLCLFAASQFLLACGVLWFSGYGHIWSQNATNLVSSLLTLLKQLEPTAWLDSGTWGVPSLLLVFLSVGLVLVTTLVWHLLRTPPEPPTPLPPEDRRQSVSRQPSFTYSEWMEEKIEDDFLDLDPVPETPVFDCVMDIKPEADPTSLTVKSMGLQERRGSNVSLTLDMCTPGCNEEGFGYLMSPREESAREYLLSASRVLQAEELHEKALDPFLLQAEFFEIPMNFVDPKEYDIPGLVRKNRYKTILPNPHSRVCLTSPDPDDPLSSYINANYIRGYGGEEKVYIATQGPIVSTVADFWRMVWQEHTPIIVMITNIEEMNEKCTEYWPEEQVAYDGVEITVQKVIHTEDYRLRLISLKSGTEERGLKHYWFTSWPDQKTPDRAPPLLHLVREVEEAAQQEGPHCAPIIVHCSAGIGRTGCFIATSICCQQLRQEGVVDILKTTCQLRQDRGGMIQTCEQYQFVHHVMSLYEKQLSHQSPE
#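 material = STEP tyrosine phosphatase | reagent = fluorogenic phosphatase substrate OMFP at 25 µM final | doses = single compound dose of 20 µM, 1% DMSO final | schedule = 20 min reaction, room temperature, in the dark | measured by = fluorescence, 480/540 nm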
# DNMT1 block – DNMT1 (human) enzyme inhibition | P26358 | 360,000 compounds, 0.83% hits | inhibition (reported as % activation of signal), % at 10 µM | DNMT1 molecular beacon, Hinp1I cleavage, fluorescence | AID 588458; in the data active = inhibition above about 50%
# SUMO1-SIM PPI – modulators of human SUMO1-mediated protein-protein interactions. P63165. SUMO1 binding to a labelled peptide, TR-FRET, 1 h. inhibition, % at 20 µM. 360,000 compounds, 0.33% hits. AID 602429; in the data active = inhibition above about 37%
# LMPTP inh – LMPTP (human) inhibition; recombinant LMPTP-A, OMFP fluorogenic substrate, fluorescence intensity; inhibition, % at 20 µM; 360,000 compounds, 0.22% hits; AID 651560;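 active = compounds that cut the enzyme signal by at least half of the control window in the single-dose screen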;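 note: plate controls were DMSO wells with enzyme plus substrate for no effect and substrate without enzyme for full effect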
# Target sequence (P24666 whole entry, looked up): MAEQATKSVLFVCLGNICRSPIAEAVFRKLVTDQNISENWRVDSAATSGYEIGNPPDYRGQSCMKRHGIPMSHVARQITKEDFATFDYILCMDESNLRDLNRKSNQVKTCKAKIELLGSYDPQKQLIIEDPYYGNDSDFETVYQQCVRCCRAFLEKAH
#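 Assay system: LMPTP-A phosphatase enzyme | Input: 0.625 nM enzyme | Also added: Fluorogenic phosphatase substrate OMFP at 400 µM final | Compound dosing: One test concentration per compound, 20 µM, with 3% DMSO overall | Schedule: 50 min enzyme reaction at room temperature, protected from light | Signal: Fluorescence intensity | Benchmarks: no-enzyme and uninhibited controls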
# Scp-1 inhibitor – inhibitors of human Scp-1 phosphatase; Q9GZU7; Recombinant Scp1, phosphopeptide, malachite green phosphate absorbance; inhibition, % at 20 µM; 340,000 compounds, 0.88% hits; AID 493091;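 active = inhibition above about 50% at 20 µM, limit read from the data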;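 note: plate controls were DMSO wells with enzyme for no effect and wells lacking enzyme for full effect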
#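 assay system = SCP-1 phosphatase catalytic domain, residues 76-261 | buffer or medium = 50 mM Tris acetate pH 5.5, 0.005% Tween-20, 10 mM MgCl2 | incubation = enzyme reaction 45 min at room temperature, colour 5 min, stabilisation 30 min | signal = Phosphate-binding colour reagent, absorbance read at 630 nm | measure = % inhibition at 20 µM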
# CSN deneddyl inh – inhibitors of human CSN-mediated cullin deneddylation; Purified CSN, SCF-Nedd8-OG deneddylation, fluorescence polarization; AID 651999; 360,000 compounds, 0.38% hits; inhibition, % at 12.5 µM;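 active = pattern-corrected inhibition above about 35%, with an unprinted fluorescence ratio check between 0.5 and 1.5, limit read from the data, passing the limit was not always enough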;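 note: 0% = enzyme with substrate and 100% = substrate without enzyme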
#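 Material: human Csn5 produced in HEK293T cells; Input: enzyme 0.24 nM; Reagent: SCFSkp2-Nedd8OG substrate at 10 nM final; Dosing: 12.5 µM compound; Incubation: 90 min reaction at room temperature; Detection: fluorescence polarization of the substrate; Evaluation: % inhibition of substrate cleavage by Csn5; Control set: substrate-only high control, full reaction low control.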
# Scp1 confirm – confirmation of human Scp-1 phosphatase inhibitors; shares compounds with Scp-1 inhibitor; recombinant SCP-1 catalytic domain, phosphate release, malachite green absorbance; inhibition, % at 20 µM; 2,500 compounds, 61% hits;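 note: plate controls were DMSO with enzyme for no effect and buffer wells lacking enzyme for full effect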
# MG interference – colorimetric interference in Scp-1 counter-screen | shares compounds with Scp-1 inhibitor | Colorimetric interference counterscreen, malachite green absorbance 630 nm | apparent inhibition (interference), % at 20 µM | 2,500 tested, under 10 active | AID 540313;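 note: compounds added after enzyme reaction finished so only phosphate colour detection is probed; plate controls were DMSO wells with completed Scp-1 reaction for no effect and substrate wells lacking enzyme for full effect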
# Scp1 DSF – binds human Scp-1, shifting its melting temperature; 1,500 compounds, 25% hits; shares compounds with Scp-1 inhibitor; AID 540329; Recombinant SCP1, Sypro Orange thermal shift Tm; thermal shift relative to vanadate control, % at 40 µM;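 active = substances whose mean melting-temperature shift, as a percentage of the reference inhibitor's shift, reaches about 5.3%, limit read from the data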;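 note: 0% = Tm of DMSO wells and 100% = Tm with sodium orthovanadate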
# * = called active by the depositor; . = not tested or not shown; ! = a repeat was not active. An excerpt weighted towards active compounds, which were near 2% of everything screened.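 Rule for the calls, unless noted: active = inhibition of at least 30% at 20 µM; inactive = the rest.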
SMILES,STEP inh,DNMT1 block,SUMO1-SIM PPI,LMPTP inh,Scp-1 inhibitor,CSN deneddyl inh,Scp1 confirm,MG interference,others
COc1cc(C(=O)C(=O)N2CCC(Cc3ccccc3)CC2)cc2ccccc12,.,.,0,2,.,-1,.,.,
C[n+]1cnc(-c2ccccc2)cc1-c1ccccc1,-3,2,-23,1,101*,-3,86*,-12,Scp1 DSF=-20
COc1ccc(-n2nc(C(=O)NCC(=O)NCCCN3CC(C)CC(C)C3)c3ccccc3c2=O)cc1OC (stereo not drawn),3,0,-6,0,-6,-2,.,.,
CCOC(=O)Cc1csc(NC(=O)Cc2ccc(Br)cc2)n1,-1,-2,-2,0,54*,-4,-23,-19,
COc1ccc2c(c1)c(=O)oc1c(C)c(OC(C)C(=O)N[C@@H](Cc3c[nH]c4ccc(O)cc34)C(=O)O)ccc12 (stereo partly drawn),-1,12,27,3,58*,5,43*,-23,Scp1 DSF=9.6*
CCn1c(SCC(=O)N/N=C/C(C)=C\c2ccco2)nnc1-c1ccccc1,1,1,3,3,76*,6,60*,-18,Scp1 DSF=-2
Cc1ccc(NC(=O)CSc2ccccc2NC(=O)c2ccccc2Cl)cc1Cl,-3,21,7,3,90*,-3,63*,-15,Scp1 DSF=5
CCOc1ccccc1NC(=O)N1CCCN(c2ncccc2C#N)CC1,-1,-1,-1,-1,-7,2,.,.,
CCc1ccc(NC(=O)CC2C(=O)N(c3ccc(C)cc3)C(=O)N2C2CC2)cc1 (stereo not drawn),-2,-4,4,0,-6,-2,.,.,
COc1ccc(NC(=O)N(C)C[C@H]2Oc3ccc(NC(=O)Nc4ccc(C(F)(F)F)cc4)cc3C(=O)N([C@H](C)CO)C[C@@H]2C)cc1,0,-18,5,3,50*,-5,13,-7,
CCOC(=O)[C@H]1[C@H]2COc3ccc(C)cc3[C@@H]2N2C(=O)[C@@H](C)NC(=O)[C@@]12C,-2,1,-2,-1,-6,-5,.,.,
O=C(Nc1ccc(O)cc1)c1ccc2c(c1)C(=O)N(Cc1ccco1)C2=O,3,15,-2,0,0,-12,.,.,
COc1ccc(CCn2c(NN=C(C)C)nc3c2c(=O)[nH]c(=O)n3C)cc1,-4,4,-12,-1,17,3,.,.,
O=C1C=CC(=Nc2cccc3c2C(=O)c2ccccc2-3)O1,1,42,-15,13,61*,-4,-20,-22,
O=C1NCCN1CCNS(=O)(=O)c1ccc2ccccc2c1,-1,-1,-1,-2,-8,2,-1,-2,
C/C(=N\Nc1nncc2ccccc12)c1ccc(C(C)(C)C)cc1,1,-2,-6,4,57*,7,-7,-5,
O=C(N/N=C/c1cc2c(cc1Br)OCO2)c1cc2ccccc2o1,2,0,4,3,58*,2,25,-3,
O=C(O)Cc1ccc(NC(=O)c2ccc3c(c2)C(=O)N(Cc2ccco2)C3=O)cc1,16,38,-10,3,69*,7,58*,-16,Scp1 DSF=6.8*
Cc1c(C)c2ccc(OCC(=O)Nc3ccccn3)c(C)c2oc1=O,-3,1,-10,-1,-2,1,.,.,
O=C(CSc1nnnn1-c1ccccc1)Nc1nsc(-c2ccccc2)n1,0,-1,1,0,1,-2,.,.,
Clc1cc(Cl)c2nc(N3CCCCC3)sc2c1,8,-1,-4,2,-8,3,.,.,
CCOc1ccc(NC(=O)CCC(=O)NNC(=O)COc2ccc(C)cc2Br)cc1,1,11,-4,1,-1,-1,.,.,
Cc1ccc(S(=O)(=O)CCC(=O)OCCOc2ccc(Br)cc2)cc1,2,-1,2,1,.,-3,.,.,
C=CCN(c1ccccc1)S(=O)(=O)c1cccc(C(=O)Nc2ncccc2O)c1,-1,1,16,0,-3,1,.,.,
CC(O)/C=C/c1cccc[n+]1C (stereo not drawn),0,-4,-1,-10,96*,4,85*,-12,Scp1 DSF=-6
SMILES,STEP inh,DNMT1 block,SUMO1-SIM PPI,LMPTP inh,Scp-1 inhibitor,CSN deneddyl inh,Scp1 confirm,MG interference,others
Brc1ccc(CSc2ncn[nH]2)cc1,6,0,-1,0,51*,1,12,-3,
C/C(=N/NC(=O)c1ccc(Br)o1)c1cccs1,0,1,-14,-1,-5,-1,.,.,
CCOC(=O)N1CCN(c2ccc(S(=O)(=O)N3CCOCC3)cn2)CC1,4,1,-2,-1,80*,-2,-12,-16,
COc1cc(/C=C/C(=O)OCC(=O)N(CC(C)C)c2c(N)n(Cc3ccccc3)c(=O)[nH]c2=O)ccc1O,-2,3,-18,-2,-6,-2,.,.,
C[n+]1ccc(C(=O)Nc2ccccc2Cl)cc1,-3,3,-10,-1,98*,-5,90*,-14,Scp1 DSF=-13
C[n+]1ccccc1/C=N/O,1,0,-5,-3,52*!,4,4,-15,
Cn1nnc(-c2ccc(OCc3ccccc3F)cc2)n1,4,3,-3,0,65*,3,-10,-10,
O=C(CC1C(=O)NCCN1Cc1c(F)cccc1Cl)NCCCOc1cccnc1 (stereo not drawn),-2,-3,3,3,8,-2,.,.,
CSc1ncc(C(=O)Nc2ccc(Br)cn2)c(C)n1,6,6,0,1,9,6,.,.,
COc1cc(/C=C2\SC(=S)N(CCCCC(=O)O)C2=O)ccc1OS(=O)(=O)c1ccc(C)cc1,1,9,11,8,51*,18,48*,-25,Scp1 DSF=15*
